Calls of active or inactive are those of the source.
Columns and labels:
HSC-6 [1] = experiment: Antitumor activity against human HSC-6 cells xenografted in BALB/c nude mouse model of orthotopic tumor assessed as as reduction in distant metastasis in kidney at 30 mg/kg by H and E analysis; type: functional, organism-based
HSC-6 [2] = experiment: Antitumor activity against human HSC-6 cells xenografted in BALB/c nude mouse model of orthotopic tumor assessed as as reduction in distant metastasis in lung at 30 mg/kg by H and E analysis; type: functional, organism-based
HSC-6 [3] = experiment: Antitumor activity against human HSC-6 cells xenografted in BALB/c nude mouse model of orthotopic tumor assessed as reduction in lymphnode metastasis at 30 mg/kg by immunohistochemistry analysis; type: functional, organism-based
Outline: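 Orthotopic model: 5 × 10^5 HSC6 cells injected submucosally into the tongue of 4-week-old BALB/c nude mice, vehicle or 30 mg/kg (n = 12 each). Cervical lymph node metastasis detected by IHC with pan-cytokeratin antibody 1:400. Metastasis rates compared by Fisher's exact test.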

HSC-6 [4] = experiment: Antimigratory activity against human HSC-6 cells assessed as reduction in cell migration at 10 uM for 4 days by transwell assay; type: functional, cell-based; conditions: time 4.0 day
Outline: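 Transwell migration and invasion with 8-μm pore inserts. HSC6 or SCC25 cells, including lines stably overexpressing Flag-Twist1, treated at 10 μM for 4 days. Mean ± SD of three independent experiments, one-way ANOVA.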

[5] = target: Protein arginine N-methyltransferase 5 (Homo sapiens) (UniProt O14744); experiment: Inhibition of PRMT5 in human HSC-6 cells assessed as reduction in H3R2me2 protein expression at 10 uM incubated for 4 days by western blot analysis; type: cell-based; conditions: time 4.0 day
HSC-6 [6] = experiment: Antitumor activity against human HSC-6 cells xenografted in BALB/c nude mouse model of orthotopic tumor assessed as reduction in tumor volume in tongue at 30 mg/kg by H and E staining based assay; type: functional, organism-based
Outline: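 Orthotopic tongue xenograft: 5 × 10^5 HSC6 cells submucosally in 4-week-old BALB/c nude mice, control or 30 mg/kg (n = 12 each). Tumour volume quantified on HE-stained longitudinal tongue sections. Student's t test.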

[7] = target: Protein arginine N-methyltransferase 5 (Homo sapiens) (UniProt O14744); experiment: Inhibition of PRMT5 in human SCC-25 cells assessed as reduction in H3R8me2 protein expression at 10 uM incubated for 4 days by western blot analysis; type: cell-based; conditions: time 4.0 day

Sequence of Protein arginine N-methyltransferase 5 (Homo sapiens) (O14744 whole entry): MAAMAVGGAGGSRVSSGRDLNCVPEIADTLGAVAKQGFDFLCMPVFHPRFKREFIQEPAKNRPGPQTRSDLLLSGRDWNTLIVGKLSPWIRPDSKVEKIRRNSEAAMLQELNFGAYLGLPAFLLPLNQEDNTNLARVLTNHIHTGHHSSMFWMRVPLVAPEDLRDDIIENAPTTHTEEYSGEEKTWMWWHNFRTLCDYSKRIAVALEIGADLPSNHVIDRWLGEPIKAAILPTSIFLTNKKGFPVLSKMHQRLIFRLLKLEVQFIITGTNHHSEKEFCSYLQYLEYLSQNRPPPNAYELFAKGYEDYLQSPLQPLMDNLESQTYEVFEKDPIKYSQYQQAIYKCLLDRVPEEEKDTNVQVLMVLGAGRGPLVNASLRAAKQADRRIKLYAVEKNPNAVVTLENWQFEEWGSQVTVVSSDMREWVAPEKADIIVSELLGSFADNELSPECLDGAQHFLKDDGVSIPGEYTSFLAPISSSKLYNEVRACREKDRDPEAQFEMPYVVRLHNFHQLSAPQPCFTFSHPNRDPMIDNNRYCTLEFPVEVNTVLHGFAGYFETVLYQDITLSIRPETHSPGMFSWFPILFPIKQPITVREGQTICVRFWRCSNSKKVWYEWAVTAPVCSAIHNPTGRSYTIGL

O=C(NC[C@H](O)CN1CCc2ccccc2C1)c1cc(NC2COC2)ncn1
active: Activity (HSC-6 [1]) | Activity (HSC-6 [2]) | Activity (HSC-6 [3]) | Activity (HSC-6 [4]) | inhibition [5] | Activity (HSC-6 [6]) | inhibition [7]

— ChEMBL document CHEMBL5712918, “Targeting methyltransferase PRMT5 retards the carcinogenesis and metastasis of HNSCC via epigenetically inhibiting Twist1 transcription” (Neoplasia, 2020)
